The results in this text go back to ChEMBL document CHEMBL4002595, “Metadynamics for Perspective Drug Design: Computationally Driven Synthesis of New Protein-Protein Interaction Inhibitors Targeting the EphA2 Receptor” (J Med Chem, 2017).

For orientation: IC50 means the concentration needed to halve the response being measured. As usually defined, the Cmax is the peak of the concentration-time curve. One may read the logD as lipophilicity at a set pH, counting ionised and neutral species. Broadly, the Tmax is the time from dosing to the highest level. As a reminder, the half-life is how long it takes for the measured level to halve.

The target of one data set is Ephrin type-A receptor 2 (Mus musculus, UniProt Q03145). As to the kind of experiment: Displacement of biotinylated ephrin-A1-Fc from recombinant mouse EphA2 receptor preincubated for 1 hr followed by biotinylated ephrin-A1-Fc addition measured after 4 hrs by ELISA method.
Chain of Ephrin type-A receptor 2 (Q03145 whole entry): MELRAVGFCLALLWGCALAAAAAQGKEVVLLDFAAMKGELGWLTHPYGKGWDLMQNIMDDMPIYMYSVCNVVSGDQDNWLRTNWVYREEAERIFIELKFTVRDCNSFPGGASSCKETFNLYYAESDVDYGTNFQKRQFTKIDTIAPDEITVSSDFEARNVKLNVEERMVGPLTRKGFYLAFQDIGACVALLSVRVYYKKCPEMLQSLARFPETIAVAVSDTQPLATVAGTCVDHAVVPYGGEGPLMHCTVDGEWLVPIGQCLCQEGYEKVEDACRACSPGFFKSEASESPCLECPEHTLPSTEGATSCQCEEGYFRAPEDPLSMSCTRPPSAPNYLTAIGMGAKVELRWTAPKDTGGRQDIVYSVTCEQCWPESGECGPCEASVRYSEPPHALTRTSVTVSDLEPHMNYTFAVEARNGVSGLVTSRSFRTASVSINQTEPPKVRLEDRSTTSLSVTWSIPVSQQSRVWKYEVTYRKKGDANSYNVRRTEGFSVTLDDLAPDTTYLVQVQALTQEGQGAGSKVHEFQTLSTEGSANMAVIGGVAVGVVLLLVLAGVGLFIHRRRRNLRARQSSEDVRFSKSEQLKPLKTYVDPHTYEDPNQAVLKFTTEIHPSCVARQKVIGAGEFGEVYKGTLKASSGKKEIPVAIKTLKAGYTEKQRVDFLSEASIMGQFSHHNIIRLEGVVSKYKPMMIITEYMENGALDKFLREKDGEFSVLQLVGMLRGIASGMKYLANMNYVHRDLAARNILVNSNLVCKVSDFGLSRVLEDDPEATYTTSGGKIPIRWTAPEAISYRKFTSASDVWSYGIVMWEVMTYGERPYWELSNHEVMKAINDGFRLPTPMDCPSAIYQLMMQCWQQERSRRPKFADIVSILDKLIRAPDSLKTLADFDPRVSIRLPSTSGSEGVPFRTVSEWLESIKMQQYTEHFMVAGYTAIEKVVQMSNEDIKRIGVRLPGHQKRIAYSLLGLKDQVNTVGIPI
Data set [1] in a line: Kinetic solubility in MOPS buffer at pH 7.4 measured after 4 hrs by HPLC-ESI-MS/MS analysis. Particulars: read-out: Kinetic_solubility. Type of data set: physicochemical. The procedure, abridged: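 DMSO stock (10 mM) diluted into 50 mM MOPS pH 7.4, ionic strength 0.15 M with KCl, final 1% DMSO. Agitated 4 h at 25 ± 3 °C, centrifuged 1,000 g 10 min. Supernatant diluted 1:1 with MeOH containing internal standard, quantified by HPLC-ESI-MS/MS against per-compound MeOH calibration curves.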

Data set [2] in a line: Cmax in mouse at 30 mg/kg, administered as single dose via oral gavage by HPLC-ESI-MS/MS analysis. Type of data set: ADME, organism-based. Also noted: dose 30 mg/kg, route oral. The note with it: in vivo. The procedure, abridged: (§1)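 Male mice, fasted, groups of four; single oral gavage at 30 mg/kg in 0.5% methylcellulose (10/90 v/v). Tail-puncture blood at 5-7 time points between 15 and 1440 min, centrifuged 5000 rpm 10 min, plasma stored at -20 °C, quantified by HPLC-ESI-MS/MS. Reported as means ± SEM.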

The nature of data set [3]: n-Octanol-buffer partition co-efficient, log D of the compound at pH 7.4 incubated overnight by shake-flask method. Type of data set: physicochemical. The procedure, abridged: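 Shake-flask n-octanol/buffer partition at 25 ± 3 °C against 50 mM MOPS pH 7.4, ionic strength 0.15 M with KCl. Pre-saturated phases equilibrated overnight. Each phase diluted in MeOH with internal standard and analysed by HPLC-ESI-MS/MS. Mean of three independent partitions using different octanol/buffer volume ratios.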

Data set [4] in a line: Stability in mouse plasma assessed as compound remaining at 1 uM after 24 hrs by HPLC-ESI-MS/MS analysis. Type of data set: ADME, cell-free. Particulars: read-out: Stability. The method in brief: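 Mouse plasma diluted to 80% (v/v) with 100 mM PBS pH 7.4. Compound added at 1 μM final with 1% v/v DMSO, held at 37 °C. Aliquots taken at intervals, quenched with two volumes MeCN, centrifuged 9,000 g 10 min at 4 °C. Percent remaining measured by HPLC-ESI-MS/MS.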

Data set [5] in a line: Tmax in mouse at 30 mg/kg, administered as single dose via oral gavage by HPLC-ESI-MS/MS analysis. In kind it is ADME, organism-based. The note with it: in vivo. The method in brief: as §1
Data set [6] is described as follows: Half-life in mouse liver microsomes at 1 uM in presence of NADPH by HPLC-ESI-MS/MS analysis. Type of data set: ADME, microsome. Background: Microsomes from liver hold many membrane-bound enzymes, among them those of drug oxidation.
The subject of data set [7] is Plasma. As to the kind of experiment: Drug uptake in mouse plasma at 30 mg/kg, administered as single dose via oral gavage after 24 hrs by HPLC-ESI-MS/MS analysis. Particulars: in vivo. In kind it is ADME, organism-based. The method in brief:
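Male mice (fasted, four per group) received a single esophageal gavage of 30 mg/kg in 0.5% methylcellulose. Tail-puncture blood was taken at 5–7 time points between 15 and 1440 min. Plasma was separated by centrifugation (5000 rpm, 10 min), stored at –20 °C and quantified by HPLC-ESI-MS/MS. Data are means ± SEM.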

For data set [8], the system named is Liver. Briefly: Drug level in mouse liver microsomes treated with (S)-3-((S)-4-((5R,8R,9S,10S,13R,14S,17R)-3-hydroxy-10,13-dimethylhexadecahydro-1H-cyclopenta[a]phenanthren-17-yl)pentanamido)-4-(1H-indol-3-yl)butanoic acid by HPLC-ESI-MS/MS analysis.
Data set [9] has as its target Ephrin type-A receptor 2 (Mus musculus) (UniProt Q03145). As to the kind of experiment: Displacement of biotinylated ephrin-A1-Fc from recombinant mouse EphA2 receptor up to 100 uM preincubated for 1 hr followed by biotinylated ephrin-A1-Fc addition measured after 4 hrs by ELISA method. The method in brief:
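EphA2-Fc (1 µg mL⁻¹ in PBS pH 7.4) was coated overnight at 4 °C, then blocked with PBS + 0.5% BSA for 1 h at 37 °C. Compounds in 1% DMSO were added for 1 h at 37 °C. Biotinylated ephrin-A1-Fc was then added at its K_D for 4 h at 37 °C. Detection used streptavidin-HRP (20 min, RT), TMB/H₂O₂, HCl stop and A450. IC₅₀ came from one-site competition nonlinear regression; mean of ≥3 independent experiments.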
(In general: In an ELISA, binding on a coated surface is turned into a signal by an enzyme label.)

Data set [10] deals with Plasma. Briefly: Drug uptake in mouse plasma at 30 mg/kg, administered as single dose via oral gavage after 120 min by HPLC-ESI-MS/MS analysis. Particulars: in vivo.
In data set [11] the test system is Liver. As to the kind of experiment: Drug metabolism in mouse liver microsomes assessed as (S)-3-((S)-4-((5R,8R,9S,10S,13R,14S,17R)-10,13-dimethyl-3-oxohexadecahydro-1H-cyclopenta[a]phenanthren-17-yl)pentanamido)-4-(1H-indol-3-yl)butanoic acid formation by HPLC-ESI-MS/MS analysis. Type of data set: ADME, microsome.

≈ marks a conversion by molar mass, not a printed value. Calls of active or inactive are those of the source. The calls are words filed in the database; no cut-off is given here.

Chain of Ephrin type-A receptor 2 (Mus musculus) (Q03145 whole entry): as above

Regarding `C[C@H](CCC(=O)N[C@H](CC(=O)O)Cc1cccc2ccccc12)[C@H]1CC[C@H]2[C@@H]3CC[C@@H]4C[C@H](O)CC[C@]4(C)[C@H]3CC[C@]12C`, at Ephrin type-A receptor 2, the half-inhibitory concentration (IC50) is 3.9 µM.

For the compound `C[C@H](CCC(=O)N[C@H](CC(=O)O)c1ccccc1)[C@H]1CC[C@H]2[C@@H]3CC[C@@H]4C[C@H](O)CC[C@]4(C)[C@H]3CC[C@]12C`, the IC50 on Ephrin type-A receptor 2 was 14 µM. On the same count and under the same terms, in the case of `C[C@H](CCC(=O)NCCS(=O)(=O)O)[C@H]1CC[C@H]2[C@@H]3CC[C@@H]4C[C@H](O)CC[C@]4(C)[C@H]3CC[C@]12C` [TAUROLITHOCHOLIC ACID] it was 72 µM. Turning to `C[C@H](CCC(=O)N[C@H](CC(=O)O)Cc1c[nH]c2ccccc12)[C@H]1CC[C@H]2[C@@H]3CC[C@@H]4C[C@H](OC(N)=O)CC[C@]4(C)[C@H]3CC[C@]12C`, the solubility kinetic at 4 h in data set [1] turned out to be 18.7 µM (≈ 11.6 µg/mL). In data set [2], this compound returned a Cmax of 870 nM. This compound also gave a pH-dependent lipophilicity (logD) in data set [3] of 5.01. In addition, the remaining at 24 h, 1 µM in data set [4] is 98.2%. Moreover, the Tmax in data set [5] was 1 h. In addition, the half-life at 1 µM in [6] worked out at 2.6 h. For the same compound, the Drug uptake result with Plasma [7] was “Active”. At Ephrin type-A receptor 2, the IC50 amounted to 0.8 µM. Take `C[C@H](CCC(=O)N[C@H](CC(=O)O)Cc1c[nH]c2ccccc12)[C@H]1CC[C@H]2[C@@H]3CC[C@@H]4CC(=O)CC[C@]4(C)[C@H]3CC[C@]12C`: in the data set with Liver [8], the Drug metabolism result is “Metabolite_Detected”. For `COC(=O)CCNC(=O)CC[C@@H](C)[C@H]1CC[C@H]2[C@@H]3CC[C@@H]4C[C@H](O)CC[C@]4(C)[C@H]3CC[C@]12C`, the inhibition entry in data set [9] is “inactive”.

Take `C[C@H](CCC(=O)N[C@H](CC(=O)O)Cc1ccccc1)[C@H]1CC[C@H]2[C@@H]3CC[C@@H]4C[C@H](O)CC[C@]4(C)[C@H]3CC[C@]12C`: at Ephrin type-A receptor 2, the IC50 is 18 µM. Consider `C[C@H](CCC(=O)N[C@H](CC(=O)O)Cc1csc2ccccc12)[C@H]1CC[C@H]2[C@@H]3CC[C@@H]4C[C@H](O)CC[C@]4(C)[C@H]3CC[C@]12C`, for which the concentration for half-maximal inhibition (IC50) at Ephrin type-A receptor 2 came out at 1.8 µM. Regarding `C[C@H](CCC(=O)O)[C@H]1CC[C@H]2[C@@H]3CC[C@@H]4C[C@H](O)CC[C@]4(C)[C@H]3CC[C@]12C` [LITHOCHOLIC ACID], the IC50 on Ephrin type-A receptor 2 was 79 µM. As for `CO/N=C1\CC[C@@]2(C)[C@H](CC[C@@H]3[C@@H]2CC[C@]2(C)[C@@H]([C@H](C)CCC(=O)N[C@H](CC(=O)O)Cc4c[nH]c5ccccc45)CC[C@@H]32)C1`, at Ephrin type-A receptor 2, the IC50 was 13 µM. As to `C[C@H](CCC(=O)NCCCCC(=O)O)[C@H]1CC[C@H]2[C@@H]3CC[C@@H]4C[C@H](O)CC[C@]4(C)[C@H]3CC[C@]12C`, the inhibition entry in data set [9] was “inactive”.

Take `C[C@H](CCC(=O)N[C@@H](CCc1ccccc1)CC(=O)O)[C@H]1CC[C@H]2[C@@H]3CC[C@@H]4C[C@H](O)CC[C@]4(C)[C@H]3CC[C@]12C`: in data set [9], the inhibition entry is “inactive”. For the compound `C[C@H](CCC(=O)N[C@H](CC(=O)O)Cc1c[nH]c2ccccc12)[C@H]1CC[C@H]2[C@@H]3CC[C@@H]4C[C@H](O)CC[C@]4(C)[C@H]3CC[C@]12C`, in data set [1], the solubility kinetic at 4 h was 31.8 µM (≈ 18.3 µg/mL). The Cmax in [2] is 10 nM. In addition, the half-life at 1 µM in data set [6] worked out at 0.28 h. Also, the Drug uptake result in the data set with Plasma [10] is reported as “Active”. In the data set on Liver [11], the Drug metabolism entry is given as “Metabolite_Detected”. On to `C[C@H](CCC(=O)NCCC(=O)O)[C@H]1CC[C@H]2[C@@H]3CC[C@@H]4C[C@H](O)CC[C@]4(C)[C@H]3CC[C@]12C`, for which the IC50 at Ephrin type-A receptor 2 was 29 µM. `CC(C)C[C@@H](CC(=O)O)NC(=O)CC[C@@H](C)[C@H]1CC[C@H]2[C@@H]3CC[C@@H]4C[C@H](O)CC[C@]4(C)[C@H]3CC[C@]12C`: the inhibition entry in [9] was “inactive”. For `CC(C)[C@@H](CC(=O)O)NC(=O)CC[C@@H](C)[C@H]1CC[C@H]2[C@@H]3CC[C@@H]4C[C@H](O)CC[C@]4(C)[C@H]3CC[C@]12C`, the IC50 on Ephrin type-A receptor 2 is 10 µM. With `C[C@H](CCC(=O)N[C@H](CC(=O)O)Cc1c[nH]c2ccccc12)[C@H]1CC[C@H]2[C@@H]3CC[C@@H]4C/C(=N/O)CC[C@]4(C)[C@H]3CC[C@]12C`, the solubility kinetic at 4 h in data set [1] was 51.9 µM (≈ 30.6 µg/mL). Also, the highest level in data set [2] (Cmax) was 400 nM. For the same compound, the logD in [3] was found to be 4.23. The remaining at 24 h, 1 µM in data set [4] came out at 93.7%. In addition, the Tmax in [5] amounted to 1 h. In addition, the half-life at 1 µM in data set [6] is 1.01 h. On Ephrin type-A receptor 2, the IC50 stood at 3.1 µM.

For `C[C@H](CCC(=O)NCCCC(=O)O)[C@H]1CC[C@H]2[C@@H]3CC[C@@H]4C[C@H](O)CC[C@]4(C)[C@H]3CC[C@]12C`, in data set [9], the inhibition entry was “inactive”. As for `C[C@H](CCC(=O)N[C@H](CC(=O)O)Cc1c[nH]c2ccccc12)[C@H]1CC[C@H]2[C@@H]3CC[C@@H]4CCCC[C@]4(C)[C@H]3CC[C@]12C`, at Ephrin type-A receptor 2, the IC50 is 28 µM.

Regarding `CSCC[C@@H](CC(=O)O)NC(=O)CC[C@@H](C)[C@H]1CC[C@H]2[C@@H]3CC[C@@H]4C[C@H](O)CC[C@]4(C)[C@H]3CC[C@]12C`, the IC50 at Ephrin type-A receptor 2 was found to be 83 µM.
